# Bioassay records as filed in PubChem BioAssay.
# Insulin prom act: activators of insulin promoter-driven GFP, primary screen, imaging, TRM-6 cells (human fetal islet line), eGFP reporter, cell count | plate-scaled: unstimulated 0, stimulated control 100 | activation, % at 2 µM | hit rate 0.81% among 130,000;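 active means activation at 2 µM above a set limit, confirmed on inspection of the cell images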;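 further: share of cells whose green reporter signal exceeds an intensity cutoff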
#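 test system = TRM-6 insulin promoter–eGFP reporter cells | benchmarks = stimulated versus unstimulated wells as plate controls | read-out basis = percent cells above green-intensity threshold, converted to percent activation versus plate controls | detection = fixed-cell fluorescence microscopy, eGFP plus Hoechst | incubation = tamoxifen pre-incubation 15 h overnight, then compound exposure 48 h at 37 °C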
# Starred values were filed as active, the others as inactive. This is one part of a sample in which hits are shown more often than they occur.
SMILES,Insulin prom act
COC(=O)N[C@H](CC(C)=O)c1cccc(C(F)(F)F)c1,0
Cc1cccnc1CCNC(=O)CC1C(=O)NCCN1CC1CCCCC1 (configuration not stated),4
Cc1ccc(Nc2nnc(SCc3nc4ccccc4c(=O)[nH]3)s2)cc1,-6
O=C(N/N=C/c1cc([N+](=O)[O-])c(N2CCOCC2)cc1N1CCOCC1)c1cccnc1,-69
O=C(CCCCCN1C(=O)CCC1=O)Nc1ccc2c(c1)OCO2,475*
COc1cccc(NC(=O)CN(c2cccc(F)c2)S(C)(=O)=O)c1,444*
CCCN(Cc1cc2cc(C)ccc2[nH]c1=O)S(C)(=O)=O,-92
O=C(O)c1ccccc1C(=O)N1CCN(C(=O)c2ccccc2Cl)CC1,7
Cc1ccc(NC(=O)COC(=O)C2CC2C)c(S(=O)(=O)N2CCCCC2)c1 (configuration not stated),6
CCOc1ccc(NC(=O)c2sc(N3CCOCC3)nc2-c2ccccc2)cc1,-6
FC(F)(F)c1cc(-c2ccco2)nc2ncnn12,-8
Cc1ccccc1N(CC(=O)O)S(C)(=O)=O,475*
COC(=O)c1cc(NC(=O)c2cccc(Cl)c2)c(=O)oc1/C=C/Nc1cc(C)cc(C)c1,809*
O=C(Nc1cccc2ccccc12)N1CCOCC1,3
Cc1ccc(OCn2c(=O)sc3ccccc32)cc1,437*
N#C/C(=C\C1=C(N2CCOCC2)C(=C/c2cccc([N+](=O)[O-])c2)/CC1)C(=O)Nc1ccccc1F,614*
Cn1c(NC(=O)Cc2cccc3ccccc23)cc(=O)n(C)c1=O,111
CC(C)(C)c1ccc(S(=O)(=O)N2CCN(c3ncccn3)CC2)cc1,267*
O=C(c1ccccc1F)N1CCCC(c2ccccc2)C1 (configuration not stated),3
COc1ccc(CN2C(=O)/C(=C/c3ccncc3)SC2=S)cc1,9
COCCNC(=O)/C(C#N)=C/c1ccc(OCC(=O)NC2CCCCC2)cc1,129
C/C(=N\NC(=O)C1CC1)c1ccc2c(c1)OCCO2,-4
CCCCCNC(=O)C(C)Sc1ccc(Cl)cc1 (configuration not stated),164
CCOC(=O)c1cc([N+](=O)[O-])c([N+](=O)[O-])cc1NC(C)=O,3
CCC(CC)C(=O)N1CCN(Cc2nc3ccccc3c(=O)[nH]2)CC1,-10
SMILES,Insulin prom act
O=[N+]([O-])c1cccc(-c2nc(NCc3ccccc3)c3ccccc3n2)c1,322*
CC(C)(C)c1ccc(Cn2nc(CC(=O)O)c3ccccc3c2=O)cc1,272*
CCOC(=O)N1CCN(C(=O)c2ccccc2NC(C)=O)CC1,4
O=C1CC(C(=O)N2CCOCC2)C2(CCCC2)O1 (configuration not stated),9
COc1ccc(NC(C)=O)cc1CNC(=O)COc1c(C)c(C)cc(C)c1C,-2
CC(C)NC(=O)CCCc1c[nH]c2ccccc12,8
CCC/S(CC1CC1(Cl)Cl)=N\S(=O)(=O)c1ccc(C)cc1 (configuration not stated),-3
Cc1cc(C)nc(SCc2nnc(SCC(=O)Nc3ccccc3C)n2Cc2ccco2)n1,7
CCCCCC(=O)N1CCCC(c2nc(-c3ccc(OC)cc3)no2)C1 (configuration not stated),77*
CCSc1nnc(-c2ccc(S(=O)(=O)N3CCCC3)cc2)n1C,0
COc1ccc(C(=O)c2oc3ccccc3c2N)cc1,306
Cc1cc(N2C(=O)CC(N3CCN(c4ccc(C(=O)c5cccs5)cc4)CC3)C2=O)no1 (configuration not stated),438*
Clc1cc(Br)ccc1OCCCNCc1ccccc1,0
CN(Cc1ccccc1)C(=O)CN1CCN(C(c2ccccc2)c2ccccc2)CC1,0
CCOC(=O)c1c(Cc2ccccc2)c[nH]c1C,6
CSc1nc2ncc(C(=O)O)c(N)n2n1,-9
CCNc1ccc(Br)cc(C(=O)/C=C/c2ccccc2Cl)c1=O,800*
COc1cc2ncnc(NCc3ccc(C)cc3)c2cc1OC,230*
Cn1nnc2cc(C(=O)NCc3ccco3)ccc21,7
CCOC(=O)c1cn2cccnc2n1,-3
Cc1ccc(N=Nc2ccc(O)c3ncccc23)cc1,123
Cc1cc(C)c(NC(=S)N(CCc2ccncc2)C(C)C)c(C)c1,7
CC(C)c1cccc(C(C)C)c1NC(=O)Cn1c(=O)cnc2ccccc21,8
CCN1CCN(S(=O)(=O)c2cc(C)c(OC)cc2C)CC1,-57
Cc1ccc(C)c(N(CC(=O)NN=C2CCN(C)CC2)S(=O)(=O)c2ccccc2)c1,-8
SMILES,Insulin prom act
CC(c1ccco1)N(C(=O)c1ccc(C#N)cc1)c1ccccn1 (configuration not stated),-7
Cc1ccc(S(=O)(=O)Nc2cccc(NC(=O)CN3CCCCC3)c2)cc1,0
CC(OC(=O)c1cc2sccc2n1C)C(=O)NCc1ccc(F)cc1 (configuration not stated),-8
Cn1nc(C(=O)NCc2ccccn2)c2ccccc2c1=O,-20
COc1cc([N+](=O)[O-])ccc1NC(=O)CC(C)C,0
Cc1c(C(=O)NCc2ccc3c(c2)cc(C)n3C)cccc1[N+](=O)[O-],120
Cc1cccc(NC(=O)C2CCCN(S(=O)(=O)c3cccc4nsnc34)C2)c1 (configuration not stated),0
O=C(c1ccco1)N1CCN(S(=O)(=O)c2cccs2)CC1,-77
COc1cc(SC)ccc1C(=O)OC(C)C(=O)NC1CCCC1 (configuration not stated),0
CCCCCCC(=O)N/N=C(\C)Cc1ccccc1,-9
CCOC(=O)C1(CC2CC2)CCN(Cc2ccc(OC)cc2F)CC1,5
CCC(O)C1CCN(C(=O)c2cc(COc3ccc4ncccc4c3)on2)CC1 (configuration not stated),0
S=C(NCc1cccs1)NCC1CCCO1 (configuration not stated),0
Cc1sc(NC(=O)C2CCCO2)c(C#N)c1C (configuration not stated),-9
O=C(CNC(=O)c1ccc(S(=O)(=O)N2CCCCC2)cc1)N/N=C/c1ccco1,114
CN(C)c1ccc(/C=C/c2ccncc2)cc1,87*
CCOCCCNC(=O)Cn1cnc2sc(C)c(S(=O)(=O)N3CCN(c4ncccn4)CC3)c2c1=O,-9
CNc1nc(Oc2ccc(C(=O)OC)cc2)nc(SC)n1,494*
COc1ccc(NS(=O)(=O)c2ccc3oc(SC4CCOC4=O)nc3c2)cc1 (configuration not stated),-4
Cc1ccc(C2(C)NC(=O)N(CC(=O)c3ccc(Cl)s3)C2=O)cc1 (configuration not stated),3
COc1ccc(N(C(=O)c2ccco2)S(=O)(=O)c2ccc(F)cc2)cc1,456*
COc1ccccc1C(=O)N/N=C(\C)c1ccc(NC(=O)C2CC2)cc1,0
Cc1ccc(-c2cc(C(=O)Nc3nn[nH]n3)c3ccccc3n2)cc1,8
Cc1nn(CC(=O)O)c(=O)c2ccccc12,-9
Cc1ccc(N2CCN(c3ccc(NC(=O)CCC(=O)O)cc3)CC2)cc1,-73
O=C(CN1C(=O)C2C3C=CC(C4CC34)C2C1=O)Oc1ccccc1 (configuration not stated),-3
